Assay results published in ChEMBL document CHEMBL3797154, “Design and Synthesis of 1-((1,5-Bis(4-chlorophenyl)-2-methyl-1H-pyrrol-3-yl)methyl)-4-methylpiperazine (BM212) and N-Adamantan-2-yl-N'-((E)-3,7-dimethylocta-2,6-dienyl)ethane-1,2-diamine (SQ109) Pyrrole Hybrid Derivatives: Discovery of Potent Antitubercular Agents Effective against …” (J Med Chem, 2016).
≈ marks a conversion by molar mass, not a printed value. Calls of active or inactive are those of the source. No cut-off for these calls is given here.

How the values were obtained:
[1] = tested on: Mycobacterium tuberculosis; test: Antimycobacterial activity against Mycobacterium tuberculosis H37Rv ATTC 27294 assessed as inhibition of mycobacterial growth incubated for 7 days; format: functional
Outline: (§1)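 MIC by HT-SPOTi on Middlebrook 7H10 agar with 0.05% (v/v) glycerol and 10% (v/v) OADC in 96-well format. Compounds dissolved at 50 mg/mL (stock), two-fold serial dilutions, final 500-0.5 µg/mL. Each well spotted with 2 µL early-to-midlog culture (2x10^3 CFU), incubated at 37 °C until distinct spots in control wells. DMSO-only and isoniazid controls; triplicate.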

[2] = tested on: Mycolicibacterium smegmatis; test: Antimycobacterial activity against Mycobacterium smegmatis str. MC2 155 ATCC 700084 assessed as inhibition of mycobacterial growth incubated for 24 hrs by MABA method; format: functional; conditions: MC2 155 ATCC 700084, 24 h
Mycolicibacterium aurum [3] = test: Inhibition of multidrug resistance efflux pump in Mycobacterium aurum ATCC 23366 assessed as inhibition of ethidium bromide efflux by measuring relative fluorescence units for ethidium bromide accumulation at 1/4 times MIC incubated for 60 mins by fluorimetric assay
Outline: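 Whole-cell efflux assay: early-log cells (OD600 ~0.8) adjusted to OD600 0.4, washed into PBS; 4-6x10^7 bacteria/mL with 0.4% glucose, 0.5 mg/L ethidium bromide substrate and compound at 1/4x MIC. Fluorescence ex 544/em 590 nm at 37 °C every minute for 60 min; accumulation scored 0-4 by relative fluorescence bands. Verapamil positive, PBS negative control.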

[4] = tested on: Mycobacterium tuberculosis; test: Antimicrobial activity against Mycobacterium tuberculosis; format: functional
[5] = tested on: Mycobacterium tuberculosis; test: Antimycobacterial activity against Mycobacterium tuberculosis mc'2-7000x assessed as inhibition of mycobacterial growth; format: functional
[6] = Cytotoxic activity against human THP1 cells assessed as reduction in cell viability incubated for 48 hrs by […] based assay; parameters: species or system THP-1; conditions: for GI50: thp-1, 48 h; for GI50 at 48 h: THP1 cells
Outline: (§2)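 RAW264.7 or THP-1 cells were grown in RPMI-1640 with 10% FBS and seeded at 10^5 cells/mL. Compound was two-fold serially diluted from a 50 mg/mL stock, with a solvent-control row. Plates were held 48 h at 37 °C in 5% CO2. Wells were washed twice with PBS, with centrifugation between washes for THP-1, then given fresh RPMI plus 0.01% […]. After overnight incubation, fluorescence was read at 560/590 nm and GIC50 derived.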

Mycolicibacterium aurum [7] = test: Antimycobacterial activity against Mycobacterium aurum ATCC 23366 assessed as inhibition of mycobacterial growth incubated for 4 days; format: functional
Outline: (§3)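 HT-SPOTi agar dilution: two-fold serial dilutions of compound were mixed into Middlebrook 7H10 agar with 0.05% glycerol and 10% OADC, giving a final range of 500–0.5 µg/mL. Each well was spotted with 2x10^3 CFU of early-to-mid-log culture. Plates were incubated at 35 or 37 °C until spots appeared in control wells. Controls were DMSO-only and isoniazid. The MIC was read, in triplicate.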

Mycolicibacterium aurum [8] = test: Antimycobacterial activity against Mycobacterium aurum ATCC 23366 assessed as inhibition of mycobacterial growth at 500 ug/ml incubated for 4 days; format: functional, organism-based; outline: as §3
[9] = Cytotoxic activity against mouse RAW264.7 cells assessed as reduction in cell viability incubated for 48 hrs by […] based assay; outline: as §2
[10] = Selectivity index, ratio of GIC50 for cytotoxicity against human THP1 cells to MIC for Mycobacterium tuberculosis H37Rv ATTC 27294; format: toxicity, cell-based, THP-1; conditions: read-out: Selectivity Index
Outline: (§4)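 SI = GIC50 / H37Rv MIC (agar spot assay). GIC50 from cells in RPMI-1640 + 10% FBS, 37 °C, 5% CO2; 10^5 cells/mL added to two-fold compound dilutions from 50 mg/mL stock, solvent control row. 48 h exposure, washes (THP-1 centrifuged), fresh medium plus 0.01% […], overnight; fluorescence ex 560/em 590 nm.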

[11] = tested on: Mycobacterium tuberculosis; test: Antimycobacterial activity against Mycobacterium tuberculosis mc'2-7000x assessed as inhibition of mycobacterial growth at 500 ug/ml; format: functional, organism-based
[12] = Selectivity index, ratio of GIC50 for cytotoxicity against mouse RAW264.7 cells to MIC for Mycobacterium tuberculosis H37Rv ATTC 27294; format: toxicity, cell-based; conditions: read-out: Selectivity Index; outline: as §4
[13] = tested on: Mycobacterium tuberculosis; test: Antimycobacterial activity against Mycobacterium tuberculosis H37Rv ATTC 27294 assessed as inhibition of mycobacterial growth at 500 ug/ml incubated for 7 days; format: functional, organism-based; outline: as §1

Row | Compound | MIC ([1]; H37Rv ATTC 27294, 168 h) [µg/mL] | MIC [2] [µg/mL] | Activity (Mycolicibacterium aurum [3]) [RFU] | MIC [4] [µM] | MIC [5] | GI50 [6] | MIC (Mycolicibacterium aurum [7]; ATCC 23366, 96 h) [µg/mL] | growth inhibition (GI) (Mycolicibacterium aurum [8]) | GI50 at 48 h [9] [µg/mL] | selectivity ratio [10] | GI50 at 48 h [6] [µg/mL] | MIC (Mycolicibacterium aurum [7]) | growth inhibition (GI) [11] | selectivity ratio [12] | MIC [1] | growth inhibition (GI) [13]
1 | CC(C)=CCC/C(C)=C/CNCCNC1C2CC3CC(C2)CC1C3 (stereo unspecified) [SQ109] | 0.51 (≈ 1.54 µM) | 4 (≈ 12.1 µM) | 2 | 0.5 (≈ 0.165 µg/mL) | 2 µg/mL (≈ 6.05 µM) | Not Active | 7.8 (≈ 23.6 µM) | – | – | – | – | – | – | – | – | –
2 | Cc1cc(/C=N\OCc2ccccc2)c(C)n1-c1ccc(Cl)cc1 | > 125 | > 64 | 1 | – | > 64 µg/mL | – | – | inactive | 128 (≈ 378 µM) | < 4 | 500 (≈ 1480 µM) | inactive | – | – | – | –
3 | Cc1cc(/C=N\OCc2ccccc2)c(C)n1-c1ccc(F)cc1 | 25 (≈ 77.5 µM) | – | – | – | inactive | – | – | – | – | – | – | – | inactive | – | – | –
4 | Cc1cc(CNCCc2ccccc2)c(C)n1-c1ccc(Cl)cc1 | 1 (≈ 2.95 µM) | 32 (≈ 94.4 µM) | 2 | – | 4 µg/mL (≈ 11.8 µM) | – | 16 (≈ 47.2 µM) | – | 9.9 (≈ 29.2 µM) | 7.3 | 7.3 (≈ 21.5 µM) | – | – | 10 | – | –
5 | Cc1cc(CNOCc2ccccc2)c(C)n1-c1ccc(Cl)cc1 | – | > 64 | 2 | – | > 64 µg/mL | – | – | inactive | 133 (≈ 390 µM) | – | 67 (≈ 197 µM) | inactive | – | – | inactive | inactive
6 | Cc1cc(CNCc2ccccc2)c(C)n1-c1ccc(Cl)cc1 | 0.5 (≈ 1.54 µM) | 4 (≈ 12.3 µM) | 2 | – | 0.5 µg/mL (≈ 1.54 µM) | – | 1.9 (≈ 5.85 µM) | – | 5.5 (≈ 16.9 µM) | 14 | 7.2 (≈ 22.2 µM) | – | – | 11 | – | –
7 | Cc1c(CN2CCN(C3C4CC5CC(C4)CC3C5)CC2)cc(-c2ccc(Cl)cc2)n1-c1ccc(Cl)cc1 (stereo unspecified) | 62 (≈ 116 µM) | > 64 | 0 | – | > 64 µg/mL | – | – | – | 95 (≈ 178 µM) | 8.1 | 500 (≈ 935 µM) | inactive | – | 1.5 | – | –
8 | Cc1cc(CN2CCN(C3C[C@@H]4CC[C@H]3C4)CC2)c(C)n1-c1ccc(Cl)cc1 (mixture of isomers) | 1.9 | 27 | 1 | – | 2 µg/mL | – | 16 | – | 5.6 | 8.4 | 16 | – | – | 2.9 | – | –
9 | Cc1cc(CNCc2ccccc2)c(C)n1-c1ccc(F)cc1 | 1 (≈ 3.24 µM) | 16 (≈ 51.9 µM) | 1 | – | 4 µg/mL (≈ 13 µM) | – | 7.8 (≈ 25.3 µM) | – | 5.6 (≈ 18.2 µM) | 28 | 28 (≈ 90.8 µM) | – | – | 5.6 | – | –
10 | Cc1cc(CN2CCN(c3ccccc3)CC2)c(C)n1-c1ccc(Cl)cc1 | 7.8 (≈ 20.5 µM) | 32 (≈ 84.2 µM) | 1 | – | 32 µg/mL (≈ 84.2 µM) | – | 31 (≈ 81.6 µM) | – | 33 (≈ 86.9 µM) | 3.2 | 25 (≈ 65.8 µM) | – | – | 4.2 | – | –
11 | Cc1cc(CNOCc2ccccc2)c(C)n1-c1ccc(F)cc1 | > 125 | > 64 | 4 | – | > 64 µg/mL | – | – | inactive | 123 (≈ 379 µM) | < 2.3 | 292 (≈ 900 µM) | inactive | – | < 1 | – | –
12 | NNC(=O)c1ccncc1 [ISONIAZID] | 0.24 (≈ 1.75 µM) | – | – | – | inactive | Not Active | – | – | – | – | – | – | inactive | – | – | –
13 | Cc1ccc(CNCc2cc(C)n(-c3ccc(Cl)cc3)c2C)cc1 | 1 (≈ 2.95 µM) | 8 (≈ 23.6 µM) | 2 | – | 2 µg/mL (≈ 5.9 µM) | – | 1.9 (≈ 5.61 µM) | – | 0.1 (≈ 0.295 µM) | 6.1 | 6.1 (≈ 18 µM) | – | – | 0.1 | – | –
14 | Cc1cc(CNCc2ccc(Cl)cc2)c(C)n1-c1ccc(Cl)cc1 | 16 (≈ 44.5 µM) | 4 (≈ 11.1 µM) | 2 | – | 2 µg/mL (≈ 5.57 µM) | – | 1.9 (≈ 5.29 µM) | – | 0.1 (≈ 0.278 µM) | 1.1 | 18 (≈ 50.1 µM) | – | – | 0.006 | – | –
15 | Cc1cc(CN2CCN(C3CCCCC3)CC2)c(C)n1-c1ccc(Cl)cc1 | 3.9 (≈ 10.1 µM) | 27 (≈ 70 µM) | 4 | – | 8 µg/mL (≈ 20.7 µM) | – | 31 (≈ 80.3 µM) | – | 5.5 (≈ 14.2 µM) | 4.1 | 16 (≈ 41.5 µM) | – | – | 1.4 | – | –
16 | Cc1c(CN2CCN(C34CC5CC(CC(C5)C3)C4)CC2)cc(-c2ccc(Cl)cc2)n1-c1ccc(Cl)cc1 | 7.8 (≈ 14.6 µM) | 3.3 (≈ 6.17 µM) | 3 | – | 0.5 µg/mL (≈ 0.935 µM) | – | 62 (≈ 116 µM) | – | 23 (≈ 43 µM) | 4.5 | 35 (≈ 65.5 µM) | – | – | 2.9 | – | –
17 | Cc1cc(CN2CCN(C3C4CC5CC(C4)CC3C5)CC2)c(C)n1-c1ccc(Cl)cc1 (stereo unspecified) | 7.8 (≈ 17.8 µM) | 8 (≈ 18.3 µM) | 1 | – | 3.3 µg/mL (≈ 7.53 µM) | – | 7.8 (≈ 17.8 µM) | – | 5.7 (≈ 13 µM) | 4.1 | 32 (≈ 73 µM) | – | – | 0.7 | – | –
